ChEMBL document CHEMBL1148326, “Chemometric studies on the bactericidal activity of quinolones via an extended VolSurf approach” (2004)

What was measured:
Type in all cases: functional
Escherichia coli = assay: Antibacterial activity was evaluated against Escherichia coli
How it was run: (§1)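 MIC against aerobic bacteria, measured at Bayer AG, by standard agar dilution or broth microdilution per NCCLS M7-A5 guidelines. MIC taken as lowest concentration visibly inhibiting growth after in vitro incubation, read when untreated culture growth becomes visible; expressed as log 1/C.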

Staphylococcus aureus = assay: Antibacterial activity was evaluated against Staphylococcus aureus; how it was run: as §1
Enterococcus faecalis = assay: Antibacterial activity evaluated against Enterococcus faecalis; how it was run: as §1
Pseudomonas aeruginosa = assay: Antibacterial activity was evaluated against Pseudomonas aeruginosa; how it was run: as §1

Compound	Log 1/C (Escherichia coli)	Log 1/C (Staphylococcus aureus)	Log 1/C (Enterococcus faecalis)	Log 1/C (Pseudomonas aeruginosa)
CN1CCC[C@@H]2CN(c3c(F)cc4c(=O)c(C(=O)O)cn(C5CC5)c4c3Cl)C[C@@H]21	7.15	6.83	6.23	5.32
CC1=C(C)n2cc(C(=O)O)c(=O)c3c(F)c(F)c(N4CCN(C5CC5)CC4)c(c32)O1	4.12	4.42	4.12	3.51
O=C(O)c1cn(C(CF)CF)c2cc(N3C[C@@H]4CCCN[C@@H]4C3)c(F)cc2c1=O	5.61	5.01	5.01	4.11
CN1CCN(c2c(F)cc3c(=O)c(C(=O)O)cn(CF)c3c2F)CC1	7.07	5.85	5.55	5.85
O=C(O)c1cn(C2CC2)c2cc(N3CCN(C(CO)(CO)CO)CC3)c(F)cc2c1=O	5.34	4.74	4.13	3.53
O=C(O)c1cn2c3c(c(N4CCN(C5CC5)CC4)c(F)cc3c1=O)OC1=C2CCC1	4.15	4.75	4.75	3.54
COc1c(N2CC3=C(CN(C)CC3)C2)c(F)cc2c(=O)c(C(=O)O)cn(C3CC3)c12	6.84	6.84	6.52	5.32
C[C@H]1COc2c(N3C[C@H]4CCCN[C@H]4C3)c(F)cc3c(=O)c(C(=O)O)cn1c23	6.19	5.89	5.89	5.29
CN1CCN(c2cc3c(c(Cl)c2F)c(=O)c(C(=O)O)cn3C2CC2)CC1	7.1	6.48	5.88	5.28
O=C(O)c1cn(C2CC2)c2c(F)c(N3C[C@@H]4CCCN[C@@H]4C3)c(F)cc2c1=O	8.02	7.44	6.84	6.23
O=C(O)c1cn(C2CCOCC2)c2cc(N3CCNCC3)c(F)cc2c1=O	3.77	4.07	4.07	3.47
C=CCN1CCN(c2cc3c(cc2F)c(=O)c(C(=O)O)cn3C2CC2)CC1	6.82	6.21	5.61	5.31
O=C(O)c1cn(C2CC2)c2cc(N3CCN(c4ncccn4)CC3)c(F)cc2c1=O	4.41	5.01	4.71	3.5
CSc1cc2c(=O)c(C(=O)O)cn(C3CC3)c2c(SC)c1SC	4.36	4.96	3.76	3.46
O=C(O)c1cn(C2CC2)c2cc(N3C[C@H]4CCCN[C@H]4C3)c(F)cc2c1=O	6.82	6.21	5.91	5.61
O=C(O)c1cn(C2CC2)c2cc(N3CCN(C4CC4)CC3)c(F)cc2c1=O	7.08	6.17	5.57	4.67
CO/N=C/Cn1cc(C(=O)O)c(=O)c2cc(F)c(N3CCN(C)CC3)c(F)c21	5.29	4.39	3.49	4.39
CN1CCC[C@H]2CN(c3c(F)cc4c(=O)c(C(=O)O)cn(C5CC5)c4c3Cl)C[C@H]21	7.45	7.13	6.84	5.62

Compound	Log 1/C (Escherichia coli)	Log 1/C (Staphylococcus aureus)	Log 1/C (Enterococcus faecalis)	Log 1/C (Pseudomonas aeruginosa)
C#Cc1c(N2C[C@@H]3CCCN[C@@H]3C2)c(F)cc2c(=O)c(C(=O)O)cn(C3CC3)c12	7.7	7.7	7.7	5.9
O=C(O)c1cn(C2CC2)c2c([N+](=O)[O-])c(N3CCOCC3)c(F)cc2c1=O	5.58	5.58	4.67	3.77
CN1Cc2csc3c(C(=O)O)c(=O)c4cc(F)c(N5CCNCC5)c1c4n23	7.11	6.81	6.49	5.89
O=C(O)c1cn(C2C[C@@H]2F)c2c(Cl)c(N3C[C@H]4CCCN[C@H]4C3)ccc2c1=O (some centres undefined)	7.13	6.51	6.51	5.61
CN1CCN(c2c(F)cc3c(=O)c(C(=O)O)cn4c3c2OC(C(C)(C)C)=C4)CC1	4.44	3.84	4.14	3.53
O=C(O)c1cn(C2CC2)c2c(F)c(N3Cc4cccnc4C3)c(F)cc2c1=O	6.53	7.44	7.73	5.02
C[C@H]1COc2c(N3C[C@@H]4CCCN[C@@H]4C3)c(F)cc3c(=O)c(C(=O)O)cn1c23	6.8	6.19	6.19	5.59
O=C(O)c1cn(C2CC2)c2cc(N3CCN(c4ccncc4)CC3)c(F)cc2c1=O	5.91	5.61	4.71	3.5
CC(=O)N1CCC[C@H]2CN(c3c(F)cc4c(=O)c(C(=O)O)cn(C5CC5)c4c3Cl)C[C@H]21	5.35	5.95	5.65	3.84
O=C(O)c1cn(C2CC2)c2c(Cl)c(N3CCCCC3)c(F)cc2c1=O	6.46	7.42	6.79	5.26
O=C(O)c1cn(C2CC2)c2c(F)c(N3C[C@@H]4OCCN[C@@H]4C3)c(F)c(Br)c2c1=O	6.58	6.27	5.37	4.47
O=C(O)c1cn2c3c(c(N4CCNCC4)c(F)cc3c1=O)OC=C2COCc1ccccc1	3.55	4.15	4.15	3.55
O=C(O)c1cn(C2CC2)c2c(F)c(N3C4CCC3CC4)c(F)cc2c1=O	5.86	5.86	5.26	4.35
CN1CCN(c2nc3c(cc2Cl)c(=O)c(C(=O)O)cn3C2CC2)CC1	6.77	4.96	4.35	4.96
CC1CN(c2c(F)cc3c(=O)c(C(=O)O)cn(C4CC4)c3c2Cl)CC(C)N1 (centres undefined)	7.16	6.54	5.93	5.63
N[C@@]12C=CC=CC1CN(c1c(F)cc3c(=O)c(C(=O)O)cn([C@@H]4C[C@@H]4F)c3c1Cl)C2 (some centres undefined)	8.06	8.06	7.16	6.56
CCOc1c(F)cc2c(=O)c(C(=O)O)cn(C(C)(C)CF)c2c1Cl	4.35	4.95	4.05	3.45
CO/N=C/Cn1cc(C(=O)O)c(=O)c2cc(F)c(N3C[C@@H]4CCCN(C)[C@@H]4C3)c(F)c21	5.62	5.62	4.42	4.42
